From the RNAGym collection of RNA variant scans (doi:10.1126/science.aae0568)
This sample holds only a part of the variants without activity.

B1: tRNA (parent)
chain: GUUCCGUUGGCGUAAUGGUAACGCGUCUCCCUCCUAAGGAGAAGACUGCGGGUUCGAGUCCCGUACGGAACG

Variants of: B1
Assay: yeast fitness relative to wild type (ratio to wild type); higher = fitter; tRNA-Arg(CCU), competitive growth, 37 C, YPD
Method in brief: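 Gene amplicons from the start population and from each of six end populations were read by 100-nucleotide paired-end sequencing. Those end populations came from pooled Saccharomyces cerevisiae strains carrying tRNA-Arg(CCU) gene variants at the native locus, competed in YPD at 37°C for 24 hours. Fitness relative to wild type was worked out from changes in genotype frequencies. Genotypes needed ≥ 100 starting reads, and estimates < 0.5 were set to 0.5.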

Variant | yeast fitness
A37G U53C C62G | 0.594
G44C A65C | 0.742
U3A G41A | 0.754
U7A U8A G10C C27G C34G C55U A57G | ≤ 0.5
C22G U26C | 0.971
G6A C62G A70G | ≤ 0.5
U7A C27G C33A A36G G58A C66U | ≤ 0.5
C11U A20U C22A U53G | ≤ 0.5
G10A U16A G38C G41C A65G | ≤ 0.5
G10A A21G C27U A40U | ≤ 0.5
C30U A37G G39A | 0.552
G10C G12C | 0.645
C11G C29U U35C A36C | ≤ 0.5
C11G U59A C61A | ≤ 0.5
G56C A69U | 0.671
U16C A21C A37G U54C C55A | ≤ 0.5
C5U C24G C30G A36U C55U A69C | ≤ 0.5
C4G A14G U26C A36G A37C | ≤ 0.5
C4U G12A C24A C61U | 0.609
U3C A37U G52A | ≤ 0.5
C4A C5G | 0.571
U26A G38C A45U C55U | ≤ 0.5
G6A A40U A69C | 0.581
A45G C66U A69C | 0.598

Variant | yeast fitness
C4U U35C G50A C66A | 0.689
C30G C31G A65U C66G | ≤ 0.5
C5A C11G G17A A37U C49A | ≤ 0.5
U2A G6A A40U C46A | 0.596
A36C A42C | 0.727
C4G G25C C30G | 0.622
C31G U47A | 0.847
G9C G51C G58A | ≤ 0.5
A21G G39A G44C | ≤ 0.5
C4A U53A G67U | ≤ 0.5
U2C C4G G9A C24U A45C | ≤ 0.5
A20C G25C | 0.783
U26A G44C | 0.886
U13A U32A A37U G41A | ≤ 0.5
C24U A57C G68U | ≤ 0.5
G6A G10C C34U G52C | ≤ 0.5
C31A C61G G67C A70G | ≤ 0.5
U8A A36G G67C | ≤ 0.5
U2A C27G C31U | 0.539
C4A G23C G56C U59A A65G | ≤ 0.5
G9A G12C C31A C33G A45G | 0.611
C34U U35G G38A C62U A65C | ≤ 0.5
C4U A37C G50C | ≤ 0.5
G9A C30U G68C | ≤ 0.5

Variant | yeast fitness
C31U G41C A43C G48A C60G | ≤ 0.5
U3C G17C A40G U54C | 0.59
C5A A14C C29A G41C | 0.683
C5G C27G A45C | ≤ 0.5
C5G C11U A37C A57G | ≤ 0.5
C33G U47G A57G A69U | 0.509
C5G G51C C61G | 0.607
C5G G18C | 0.733
C22U C46A C61U | ≤ 0.5
C24U A45U A69U | 0.78
G10A G68A | 0.753
G18A C24G | 0.666
C11U G12C A21U U32A | 0.694
U3A U19C C22G C31G A69C | ≤ 0.5
U47G A57U | ≤ 0.5
A14U G52A | ≤ 0.5
U2C A40U U54A | ≤ 0.5
C33A G44A | 0.617
U19A C29G | 0.685
C11A A21C | 0.557
C4U A15C C55U G63C | ≤ 0.5
U13C G25A | 0.902
G9A C24G G41C C66G | ≤ 0.5
C4G U28C C55U | ≤ 0.5

Variant | yeast fitness
C49U A70U | 1
C4G A14G A37U G38A A70U | 0.628
U16A A36C A37G G56C | ≤ 0.5
C24U C31G C46U | 0.562
G17C U28G U54A C62U A70C | ≤ 0.5
G25A C31U A42G C62U A69C | ≤ 0.5
G17A A37U G38A | ≤ 0.5
A15G G68C | 0.648
C5A G63A C66U | 0.651
A14C A15U U64G C66A | ≤ 0.5
G12C C66G A69U | ≤ 0.5
C5G C22U | 0.72
U3C G18A U53A U54G A70G | ≤ 0.5
G10A C30A G48A | 0.559
C31U C34G A42C U47G A65C C66U | ≤ 0.5
A45G U53G | 0.586
C4G G9C G41A C55U U59A | ≤ 0.5
U3G C24U C31U G50U A69U | 0.56
C31U A43U G48A U53A | 0.587
C4G C24G C27A U28C A65U | ≤ 0.5
U7C G9C U28C G41A | ≤ 0.5
A14U U19A C55A C61G | ≤ 0.5
A14U A45U | 0.572
U7G U8C C11G C34U G41A | 0.547

Variant | yeast fitness
C11U U47C G48A G56A | ≤ 0.5
A15G G25A C61U | 0.558
C5U A37C G39C | ≤ 0.5
U35A C55A | ≤ 0.5
A14C G25C C62U | ≤ 0.5
C4U U16C A69C | 0.774
A21U C22U | 0.546
C33A C61G | 0.775
C24U A43U U47G U53C | ≤ 0.5
U3G C5U G23C C34G C55G A70C | ≤ 0.5
C4U C29G A37C C46G | ≤ 0.5
G9A G12U A14U | ≤ 0.5
G10C C24G C49G C55A | 0.683
A36G C55A C66A | ≤ 0.5
G9A C11G A40U G56A | ≤ 0.5
G18A C30U C55G G68A | ≤ 0.5
C27U G51C U59C C62A | ≤ 0.5
U8A C33U A65G | ≤ 0.5
A36C U47A G48C C61U | ≤ 0.5
A43U G52C C62A | ≤ 0.5
U8C A14C | 0.66
A43U A69C | 0.986
G56U A57G G68U | ≤ 0.5
G6C C29G | 0.723

Variant | yeast fitness
A14C C61A | 0.604
A14U U32C U53A C55A | ≤ 0.5
A57C C62A C66A | ≤ 0.5
C5G C11G U35G A42G G56C | ≤ 0.5
U35C G48A C60A | 0.648
U8A A45U | 0.818
G10A A69C | 0.858
A20G C46A | 0.925
C22U C31G G38A U47A C62U | ≤ 0.5
U8A C22U A36G A40C U47A | ≤ 0.5
C5U A21U A57U A65U | ≤ 0.5
A15U C29G C34U C66U | ≤ 0.5
C30A C33G A45U U59C | 0.543
A15G C30G A37C | ≤ 0.5
U28G G51C U64A C66U | ≤ 0.5
C11A A57G A69G | ≤ 0.5
U2G C4U U13A G41A A45C C49A U54G C55G | ≤ 0.5
G9U A20C C29U G50C U59G C62U G68A | ≤ 0.5
U7C G12C | 0.914
U16A U28A C62U | ≤ 0.5
U3C A65U | 0.997
U28A U47C | 0.858
A20C C22U A43U A69C | ≤ 0.5
U2C U13A U54C C66U | ≤ 0.5

Variant | yeast fitness
G6A G25A C34A G58A | ≤ 0.5
G6C G9A A21U U28C U35G A36C A65G C66A | ≤ 0.5
G17A A37C G52C G56C C60A U64A | ≤ 0.5
C22U C29G | 0.657
G48C U64C G67C | ≤ 0.5
A14C U32G | 0.752
C4U G67A | 0.904
G10A C11U C24A C55G | 0.595
G18C U28G C61U A65C | ≤ 0.5
U7A G12A A20G G23A U26G | ≤ 0.5
G6A G12A A57U | ≤ 0.5
C11G A37C C66G G68U | ≤ 0.5
U2C A36G | 0.907
C22G U32C A42C G48C C55G | ≤ 0.5
G10C C11G U13A A36G C55U | ≤ 0.5
C33G G50A | 0.614
G6A A15C C33U G39C C62G G68C | ≤ 0.5
G9A C31A C33A | ≤ 0.5
U13A G39C | 0.779
C29G C49G U53G A57G | ≤ 0.5
U7C C30G U32C A40C C62U G67A | ≤ 0.5
C4A C29G U47G U59G | ≤ 0.5
A21C C49G | 0.732
